Experimental data from ChEMBL document CHEMBL4138064, “Diazabicyclo analogues of maraviroc: synthesis, modeling, NMR studies and antiviral activity” (Medchemcomm, 2017).
Active and inactive are the calls of the source. The calls are words filed in the database; no cut-off is given here.

What was measured:
[1] = test system: Human immunodeficiency virus 1; experiment: Antiviral activity against CCR5-dependent HIV1 clade B isolate 6535 infected in human TZM-bl cells assessed as reduction in virus infection incubated for 48 hrs by luciferase reporter gene based viral neutralization assay; type: functional; details: Human immunodeficiency virus 1, clade B isolate 6535, TZM-bl
Procedure, shortened: (§1)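 Env-pseudotyped viruses made in 293T cells by proviral DNA transfection and titred by luciferase in TZM-bl cells. 200 TCID50 of virus preincubated 1 h at 37 °C with serially diluted compound (10 to 0.001 μM) in D-MEM/10% FBS. 10^4 TZM-bl cells per well with 15 μg/mL DEAE-dextran were then added, 37 °C, 48 h and 72 h. Four replicates per point. Luciferase read-out.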

[2] = test system: Human immunodeficiency virus 1; experiment: Antiviral activity against CCR5-dependent HIV1 clade B isolate 6535 infected in human TZM-bl cells assessed as reduction in virus infection incubated for 72 hrs by luciferase reporter gene based viral neutralization assay; type: functional, organism-based
Procedure, shortened: (§2)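 Single-round infection of TZM-bl cells with env-pseudotyped virus at 200 TCID50, preincubated 1 h at 37 °C with serial compound dilutions (10 to 0.001 μM) in D-MEM with 10% FBS. TZM-bl cells (10^4/well) carrying 15 μg/mL DEAE-dextran were then added and cultured 48 and 72 h at 37 °C, 5% CO2. Luciferase RLU were read in four replicates per point. IC90 was the 90% RLU drop versus virus-only wells, minus cell-only background.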

[3] = test system: Human immunodeficiency virus 1; experiment: Antiviral activity against CXCR4-dependent HIV1 HXB2 infected in human TZM-bl cells assessed as reduction in virus infection incubated for 72 hrs by luciferase reporter gene based viral neutralization assay; type: functional, organism-based; procedure, shortened: as §2
TZM [4] = experiment: Toxicity in human TZM-bl cells assessed as reduction in cell proliferation at 10 uM incubated for 48 hrs by trypan blue staining based assay
[5] = test system: Human immunodeficiency virus 1; experiment: Antiviral activity against CXCR4-dependent HIV1 HXB2 infected in human TZM-bl cells assessed as reduction in virus infection incubated for 48 hrs by luciferase reporter gene based viral neutralization assay; type: functional; details: Human immunodeficiency virus 1, HXB2, TZM-bl; procedure, shortened: as §1
[6] = test system: Human immunodeficiency virus 1; experiment: Antiviral activity against CCR5-dependent HIV1 SF162 infected in human TZM-bl cells assessed as reduction in virus infection incubated for 72 hrs by luciferase reporter gene based viral neutralization assay; type: functional, organism-based; procedure, shortened: as §2
[7] = test system: Vesicular stomatitis virus; experiment: Antiviral activity against VSV G SVA.MLV#922 infected in human TZM-bl cells assessed as reduction in virus infection incubated for 48 hrs by luciferase reporter gene based viral neutralization assay; type: functional; details: G SVA.MLV#922, TZM-bl; procedure, shortened: as §1
TZM [8] = experiment: Toxicity in human TZM-bl cells assessed as reduction in cell proliferation at 10 uM incubated for 72 hrs by trypan blue staining based assay
[9] = test system: Human immunodeficiency virus 1; experiment: Antiviral activity against CCR5-dependent HIV1 clade B isolate PVO infected in human TZM-bl cells assessed as reduction in virus infection incubated for 48 hrs by luciferase reporter gene based viral neutralization assay; type: functional; details: Human immunodeficiency virus 1, clade B isolate PVO; procedure, shortened: as §1
[10] = test system: Human immunodeficiency virus 1; experiment: Antiviral activity against CCR5-dependent HIV1 clade B isolate QH0692 infected in human TZM-bl cells assessed as reduction in virus infection incubated for 48 hrs by luciferase reporter gene based viral neutralization assay; type: functional; details: Human immunodeficiency virus 1, clade B isolate QH0692, TZM-bl; procedure, shortened: as §1
[11] = test system: Human immunodeficiency virus 1; experiment: Antiviral activity against CCR5-dependent HIV1 cladC isolate ZM214 infected in human TZM-bl cells assessed as reduction in virus infection incubated for 48 hrs by luciferase reporter gene based viral neutralization assay; type: functional; details: Human immunodeficiency virus 1, cladC isolate ZM214, TZM-bl; procedure, shortened: as §1
[12] = test system: Human immunodeficiency virus 1; experiment: Antiviral activity against CCR5-dependent HIV1 clade B isolate PVO infected in human TZM-bl cells assessed as reduction in virus infection incubated for 72 hrs by luciferase reporter gene based viral neutralization assay; type: functional, organism-based; procedure, shortened: as §2
[13] = test system: Human immunodeficiency virus 1; experiment: Antiviral activity against CCR5-dependent HIV1 clade B isolate AC10 infected in human TZM-bl cells assessed as reduction in virus infection incubated for 72 hrs by luciferase reporter gene based viral neutralization assay; type: functional, organism-based; procedure, shortened: as §2
[14] = test system: Human immunodeficiency virus 1; experiment: Antiviral activity against CCR5-dependent HIV1 SF162 infected in human TZM-bl cells assessed as reduction in virus infection incubated for 48 hrs by luciferase reporter gene based viral neutralization assay; type: functional; details: Human immunodeficiency virus 1, SF162, TZM-bl; procedure, shortened: as §1
[15] = test system: Human immunodeficiency virus 1; experiment: Antiviral activity against CCR5-dependent HIV1 clade B isolate AC10 infected in human TZM-bl cells assessed as reduction in virus infection incubated for 48 hrs by luciferase reporter gene based viral neutralization assay; type: functional; details: Human immunodeficiency virus 1, clade B isolate AC10, 48 h; procedure, shortened: as §1
[16] = test system: Vesicular stomatitis virus; experiment: Antiviral activity against VSV G SVA.MLV#922 infected in human TZM-bl cells assessed as reduction in virus infection incubated for 72 hrs by luciferase reporter gene based viral neutralization assay; type: functional, organism-based; procedure, shortened: as §1
[17] = test system: Human immunodeficiency virus 1; experiment: Antiviral activity against CCR5-dependent HIV1 cladC isolate ZM214 infected in human TZM-bl cells assessed as reduction in virus infection incubated for 72 hrs by luciferase reporter gene based viral neutralization assay; type: functional, organism-based; procedure, shortened: as §2
[18] = test system: Human immunodeficiency virus 1; experiment: Antiviral activity against CCR5-dependent HIV1 clade B isolate QH0692 infected in human TZM-bl cells assessed as reduction in virus infection incubated for 72 hrs by luciferase reporter gene based viral neutralization assay; type: functional, organism-based; procedure, shortened: as §2

Compound | IC90 [1] | Activity [2] | Activity [3] | Activity (TZM [4]) | IC90 [5] | Activity [6] | IC90 [7] | Activity (TZM [8]) | IC90 [9] | IC90 [10] | IC90 [11] | Activity [12] | Activity [13] | IC90 [14] | IC90 [15] | Activity [16] | Activity [17] | Activity [18]
Cc1nnc(C(C)C)n1N1CC2CCCC(C1)N2CC[C@H](NC(=O)C1CCC(F)(F)CC1)c1ccccc1 | 0.09 to 3.54 µM | Active | Active | Non-Toxic | > 10 µM | Active | > 10 µM | Non-Toxic | 0.09 to 3.54 µM | 0.09 to 3.54 µM | 0.09 to 3.54 µM | Active | Active | 0.09 to 3.54 µM | 0.09 to 3.54 µM | Active | Active | Active
Cc1nnc(C(C)C)n1N1CC2CCC(C1)N2CC[C@H](NC(=O)C1CCC(F)(F)CC1)c1ccccc1 | 0.02 to 1.52 µM | Active | Active | Non-Toxic | > 10 µM | Active | > 10 µM | Non-Toxic | 0.02 to 1.52 µM | 0.02 to 1.52 µM | 0.02 to 1.52 µM | Active | Active | 0.02 to 1.52 µM | 0.02 to 1.52 µM | Active | Active | Active
Cc1nnc(C(C)C)n1[C@@H]1C[C@H]2CC[C@@H](C1)N2CC[C@H](NC(=O)C1CCC(F)(F)CC1)c1ccccc1 [MARAVIROC] | – | – | – | Non-Toxic | – | – | – | Non-Toxic | – | – | – | – | – | – | – | – | – | –
Cc1nnc(C(C)C)n1[C@H]1C[C@H]2CC[C@@H](C1)N2CC[C@H](NC(=O)C1CCC(F)(F)CC1)c1ccccc1 [MARAVIROC] | 0.08 to 0.47 µM | Active | Active | – | > 10 µM | Active | > 10 µM | – | 0.08 to 0.47 µM | 0.08 to 0.47 µM | 0.08 to 0.47 µM | Active | Active | 0.08 to 0.47 µM | 0.08 to 0.47 µM | Active | Active | Active
